Data reported in ChEMBL document CHEMBL1139534, “Inhibition of herpes simplex virus thymidine kinases by 2-phenylamino-6-oxopurines and related compounds: structure-activity relationships and antiherpetic activity in vivo” (J Med Chem, 2005).

Experiments:
Thymidine kinase [1] = molecular target: T1, Thymidine kinase (Human herpesvirus 1 (strain SC16) (HHV-1) (Human herpes simplex virus1), UniProt P06479); experiment: Inhibitory concentration against herpes simplex virus type 1 thymidine kinase
T1 sequence (P06479 whole entry): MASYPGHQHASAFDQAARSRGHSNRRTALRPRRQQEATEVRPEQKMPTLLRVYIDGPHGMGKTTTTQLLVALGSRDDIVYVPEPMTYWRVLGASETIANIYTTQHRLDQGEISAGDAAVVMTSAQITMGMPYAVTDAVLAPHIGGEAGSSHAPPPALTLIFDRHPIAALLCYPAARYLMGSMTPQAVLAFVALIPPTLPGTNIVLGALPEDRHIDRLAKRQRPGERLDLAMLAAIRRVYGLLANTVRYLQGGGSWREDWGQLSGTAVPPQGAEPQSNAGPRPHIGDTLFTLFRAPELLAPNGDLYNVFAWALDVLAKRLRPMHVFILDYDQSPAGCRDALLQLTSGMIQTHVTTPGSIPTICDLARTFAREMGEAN

Thymidine kinase [2] = molecular target: T2, Thymidine kinase (Human herpesvirus 2, UniProt Q6L709); experiment: Inhibitory concentration against herpes simplex virus type 2 thymidine kinase; set-up: species or system Human alphaherpesvirus 2
T2 sequence (Q6L709 whole entry): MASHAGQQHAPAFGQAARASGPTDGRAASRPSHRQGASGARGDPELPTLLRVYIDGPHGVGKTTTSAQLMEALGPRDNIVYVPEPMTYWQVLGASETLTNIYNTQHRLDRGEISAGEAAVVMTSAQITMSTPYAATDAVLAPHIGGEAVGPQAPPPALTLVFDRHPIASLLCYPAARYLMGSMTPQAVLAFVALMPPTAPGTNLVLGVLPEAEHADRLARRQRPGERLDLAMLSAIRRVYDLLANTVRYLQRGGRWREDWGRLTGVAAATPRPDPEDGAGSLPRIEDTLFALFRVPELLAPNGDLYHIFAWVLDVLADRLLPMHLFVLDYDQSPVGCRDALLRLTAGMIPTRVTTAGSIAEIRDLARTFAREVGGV
Method in brief: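 Recombinant His-tagged HSV-2 TK expressed in E. coli, Ni-NTA purified. Products captured on DEAE paper and counted by scintillation. Inhibitor diluted from DMSO stocks, at least five concentrations in duplicate; IC50 is the concentration halving activity.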

Mus musculus [3] = experiment: Effect on HSV-1 encephalitis in mice following intraperitoneal dosage at 100 mg/kg; expressed as mean day of death; format: functional
Method in brief: (§1)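 Female BALB/c mice, 6 weeks old, groups of 10, anesthetized with ketamine/xylazine. Corneas lightly scratched, then 10⁶ PFU per eye applied in culture medium (HSV-1 McKrae or HSV-2 G, Vero-grown). Compound given ip as corn-oil suspension, 0.1 mL, twice daily for 5 days; vehicle controls. Mice alive at 30 days counted survivors; day of death recorded for the rest.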

Mus musculus [4] = experiment: Effect on ocular HSV-2 reactivation in mice following intraperitoneal dosage at 200 mg/kg; expressed as HSV-2 positive cultures/15 mice; format: functional, Eye
Method in brief: (§2)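 Female BALB/c mice, 6 weeks old, ocularly infected with HSV-2 strain G (Vero-grown) to establish trigeminal latency. Groups of 15 received a single ip dose as a corn oil suspension, with a corn oil-only group. Thirty minutes later they were immersed in 43 °C water for 10 min as hyperthermic stress. Eyes were swabbed after 24 h for infectious virus, and virus-positive cultures were counted per group.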

Mus musculus [5] = experiment: Effect on HSV-2 encephalitis in mice following intraperitoneal dosage at 100 mg/kg; expressed as mean day of death; format: functional; method in brief: as §1
Mus musculus [6] = experiment: Effect on HSV-1 encephalitis in mice following intraperitoneal dosage at 100 mg/kg; expressed as number of survivors/10; format: functional; method in brief: as §1
Mus musculus [7] = experiment: Effect on HSV-2 encephalitis in mice following intraperitoneal dosage at 100 mg/kg; expressed as number of survivors/10; format: functional; method in brief: as §1
Mus musculus [8] = experiment: Effect on HSV-1 encephalitis in mice following intraperitoneal dosage at 400 mg/kg; expressed as mean day of death; format: functional; method in brief: as §1
Mus musculus [9] = experiment: Effect on HSV-2 encephalitis in mice following intraperitoneal dosage at 200 mg/kg; expressed as number of survivors/10; format: functional; method in brief: as §1
Mus musculus [10] = experiment: Effect on HSV-1 encephalitis in mice following intraperitoneal dosage at 200 mg/kg; expressed as number of survivors/10; format: functional; method in brief: as §1
Mus musculus [11] = experiment: Effect on HSV-2 encephalitis in mice following intraperitoneal dosage at 400 mg/kg; expressed as number of survivors/10; format: functional; method in brief: as §1
Mus musculus [12] = experiment: Effect on HSV-1 encephalitis in mice following intraperitoneal dosage at 400 mg/kg; expressed as number of survivors/10; format: functional; method in brief: as §1
Mus musculus [13] = experiment: Effect on HSV-1 encephalitis in mice following intraperitoneal dosage at 200 mg/kg; expressed as mean day of death; format: functional; method in brief: as §1
Mus musculus [14] = experiment: Effect on HSV-2 encephalitis in mice following intraperitoneal dosage at 200 mg/kg; expressed as mean day of death; format: functional; method in brief: as §1
Mus musculus [15] = experiment: Effect ocular HSV-2 reactivation in mice following intraperitoneal dosage at 200 mg/kg; expressed as HSV-2 positive cultures/15 mice; format: functional, Eye; method in brief: as §2
Thymidine kinase [16] = molecular target: T1, Thymidine kinase; experiment: Binding affinity for herpes simplex virus type 1 thymidine kinase
Thymidine kinase [17] = molecular target: T2, Thymidine kinase; experiment: Binding affinity for herpes simplex virus type 2 thymidine kinase; set-up: species or system Human alphaherpesvirus 2
Method in brief: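 His-tagged recombinant HSV-2 TK, expressed in E. coli DH5α and purified on Ni-NTA. Incubated 15 min at 37 °C in 30 mM HEPES-K+ pH 7.5, 6 mM MgCl2, 6 mM ATP, 0.5 mM DTT, with several [3H-methyl]TdR concentrations and inhibitor diluted from DMSO stocks. Phosphorylated product retained on DEAE paper disks and counted by scintillation. Ki taken from double-reciprocal (Lineweaver-Burk) plots.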

Mus musculus [18] = experiment: Effect on HSV-2 encephalitis in mice following intraperitoneal dosage at 400 mg/kg; expressed as mean day of death; format: functional; method in brief: as §1

SMILES: COCCCCn1cnc2c(=O)[nH]c(Nc3ccccc3)nc21
- IC50 (Thymidine kinase [1]): 12000 nM
- IC50 (Thymidine kinase [2]): 14000 nM

SMILES: OCCCn1cnc2c(O)nc(Nc3ccccc3)nc21
- Activity (Mus musculus [3]): 9.7
- IC50 (Thymidine kinase [1]): 2000 nM
- Activity (Mus musculus [4]): 9
- Activity (Mus musculus [5]): 10.7
- IC50 (Thymidine kinase [2]): 1500 nM
- Activity (Mus musculus [6]): 1
- Activity (Mus musculus [7]): 0

SMILES: CN(c1ccccc1)c1nc2c(ncn2CCCCO)c(=O)[nH]1
- IC50 (Thymidine kinase [1]): 16000 nM
- IC50 (Thymidine kinase [2]): 37000 nM

SMILES: O=C(O)CCCn1cnc2c(O)nc(Nc3ccccc3)nc21
- IC50 (Thymidine kinase [1]): 1000 nM
- Activity (Mus musculus [4]): 11
- IC50 (Thymidine kinase [2]): 700 nM

SMILES: Nc1nc2c(ncn2CCCCO)c(=O)[nH]1
- IC50 (Thymidine kinase [1]): 60000 nM
- IC50 (Thymidine kinase [2]): 160000 nM

SMILES: O=c1[nH]c(Nc2ccccc2)nc2c1ncn2CCO
- IC50 (Thymidine kinase [1]): 4400 nM

SMILES: OCCCCCn1cnc2c(O)nc(Nc3ccccc3)nc21
- Activity (Mus musculus [3]): 10.7
- IC50 (Thymidine kinase [1]): 15000 nM
- Activity (Mus musculus [4]): 8
- Activity (Mus musculus [5]): 11.2
- IC50 (Thymidine kinase [2]): 54000 nM
- Activity (Mus musculus [6]): 0
- Activity (Mus musculus [7]): 1

SMILES: O=c1[nH]c(Oc2ccccc2)nc2c1ncn2CCCCO
- IC50 (Thymidine kinase [1]): 750 nM
- IC50 (Thymidine kinase [2]): 9000 nM

SMILES: O=c1[nH]c(Nc2ccccc2)nc2c1ncn2CCCCO
- Activity (Mus musculus [8]): 11
- Activity (Mus musculus [9]): 9
- Activity (Mus musculus [10]): 6
- Activity (Mus musculus [11]): 10
- Activity (Mus musculus [3]): 9.5
- Activity (Mus musculus [12]): 9
- Activity (Mus musculus [13]): 11.8
- Activity (Mus musculus [4]): 4
- Activity (Mus musculus [5]): 15.7
- Activity (Mus musculus [6]): 3
- Activity (Mus musculus [14]): 18
- Activity (Mus musculus [7]): 4

SMILES: OCCCCn1cnc2c(O)nc(Sc3ccccc3)nc21
- Activity (Mus musculus [15]): 10
- IC50 (Thymidine kinase [1]): 500 nM
- IC50 (Thymidine kinase [2]): 2000 nM

SMILES: CCN(C)CCCCn1cnc2c(O)nc(Nc3ccccc3)nc21
- IC50 (Thymidine kinase [1]): 4700 nM
- IC50 (Thymidine kinase [2]): 380 nM

SMILES: OCCC1CCCCN1CCCCn1cnc2c(O)nc(Nc3ccccc3)nc21 (stereo not given)
- IC50 (Thymidine kinase [1]): 770 nM
- IC50 (Thymidine kinase [2]): 65 nM

SMILES: CN(C)CCCCn1cnc2c(O)nc(Nc3ccccc3)nc21
- IC50 (Thymidine kinase [1]): 3600 nM
- IC50 (Thymidine kinase [2]): 620 nM

SMILES: OCCN(CCO)CCCCn1cnc2c(O)nc(Nc3ccccc3)nc21
- IC50 (Thymidine kinase [1]): 5200 nM
- IC50 (Thymidine kinase [2]): 340 nM

SMILES: Oc1nc(Nc2ccccc2)nc2c1ncn2CCCCN1CCC(O)CC1
- IC50 (Thymidine kinase [1]): 8200 nM
- IC50 (Thymidine kinase [2]): 710 nM

SMILES: Oc1nc(Nc2ccccc2)nc2c1ncn2CCCCN1CCCC(O)C1 (stereo not given)
- IC50 (Thymidine kinase [1]): 5700 nM
- IC50 (Thymidine kinase [2]): 310 nM

SMILES: Oc1nc(Nc2ccccc2)nc2c1ncn2CCCCN1CCC(O)(c2ccc(Cl)c(C(F)(F)F)c2)CC1
- IC50 (Thymidine kinase [1]): 2000 nM
- IC50 (Thymidine kinase [2]): 200 nM

SMILES: Cl.Cl.Oc1nc(Nc2ccccc2)nc2c1ncn2CCCCN1CCCCC1
- IC50 (Thymidine kinase [1]): 1600 nM
- Activity (Mus musculus [4]): 11
- Activity (Mus musculus [5]): 15.2
- IC50 (Thymidine kinase [2]): 220 nM
- Activity (Mus musculus [7]): 0

SMILES: Oc1nc(Nc2ccccc2)nc2c1ncn2CCCCN1CCCCC1c1ccccc1 (stereo not given)
- IC50 (Thymidine kinase [1]): 550 nM
- IC50 (Thymidine kinase [2]): 90 nM

SMILES: COC1CCCN(CCCCn2cnc3c(O)nc(Nc4ccccc4)nc32)C1 (stereo not given)
- IC50 (Thymidine kinase [1]): 2500 nM
- IC50 (Thymidine kinase [2]): 150 nM

SMILES: CCN(CC)CCCCn1cnc2c(O)nc(Nc3ccccc3)nc21
- IC50 (Thymidine kinase [1]): 4500 nM
- IC50 (Thymidine kinase [2]): 230 nM

SMILES: Oc1nc(Nc2ccccc2)nc2c1ncn2CCCCN1CCC(N2CCCCC2)CC1
- IC50 (Thymidine kinase [1]): 16500 nM
- IC50 (Thymidine kinase [2]): 1000 nM

SMILES: C=CCN(CC=C)CCCCn1cnc2c(O)nc(Nc3ccccc3)nc21
- IC50 (Thymidine kinase [1]): 2100 nM
- IC50 (Thymidine kinase [2]): 420 nM

SMILES: Oc1nc(Nc2ccccc2)nc2c1ncn2CCCCN1CCCC1CN1CCCCC1 (stereo not given)
- IC50 (Thymidine kinase [1]): 1000 nM
- IC50 (Thymidine kinase [2]): 130 nM

SMILES: Cl.Cl.Oc1nc(Nc2ccccc2)nc2c1ncn2CCCCN1CCCC2CCCCC21 (stereo not given)
- Activity (Mus musculus [9]): 0
- Ki (Thymidine kinase [16]): 30 nM
- IC50 (Thymidine kinase [1]): 150 nM
- Activity (Mus musculus [4]): 10
- Ki (Thymidine kinase [17]): 5 nM
- IC50 (Thymidine kinase [2]): 13 nM
- Activity (Mus musculus [14]): 15.4

SMILES: Oc1nc(Nc2ccccc2)nc2c1ncn2CCCCN1CCCc2ccccc21
- IC50 (Thymidine kinase [1]): 350 nM
- IC50 (Thymidine kinase [2]): 47 nM

SMILES: CC1CN(CCCCn2cnc3c(O)nc(Nc4ccccc4)nc32)CC(C)N1 (stereo not given)
- IC50 (Thymidine kinase [1]): 7100 nM
- IC50 (Thymidine kinase [2]): 800 nM

SMILES: N#CC1(c2ccccc2)CCN(CCCCn2cnc3c(O)nc(Nc4ccccc4)nc32)CC1
- IC50 (Thymidine kinase [1]): 410 nM
- IC50 (Thymidine kinase [2]): 220 nM

SMILES: COC1CCN(CCCCn2cnc3c(O)nc(Nc4ccccc4)nc32)CC1
- IC50 (Thymidine kinase [1]): 2300 nM
- IC50 (Thymidine kinase [2]): 140 nM

SMILES: Nc1nc2c(ncn2COCCO)c(=O)[nH]1 [ACYCLOVIR]
- Activity (Mus musculus [3]): 13
- Activity (Mus musculus [4]): 10
- Activity (Mus musculus [5]): 17.2
- Activity (Mus musculus [6]): 7
- Activity (Mus musculus [7]): 6

SMILES: O=C(O)P(=O)(O)O [FOSCARNET]
- Activity (Mus musculus [8]): 12.3
- Activity (Mus musculus [9]): 4
- Activity (Mus musculus [10]): 5
- Activity (Mus musculus [11]): 6
- Activity (Mus musculus [3]): 9.2
- Activity (Mus musculus [12]): 7
- Activity (Mus musculus [18]): 18.5
- Activity (Mus musculus [13]): 10.4
- Activity (Mus musculus [4]): 7
- Activity (Mus musculus [5]): 15.2
- Activity (Mus musculus [6]): 1
- Activity (Mus musculus [14]): 17.8
- Activity (Mus musculus [7]): 0
